From ChEMBL document CHEMBL3085773, “A general method for making peptide therapeutics resistant to serine protease degradation: application to dipeptidyl peptidase IV substrates” (J Med Chem, 2013) come the findings set out here.

Calls of active or inactive are those of the source. The calls are words filed in the database; no cut-off is given here. Square brackets hold non-standard residues; d marks the D form. Peptide text beside a SMILES is read from it. ξ: configuration not given here. ξAsp(3,3-Me2) = CC(C)(C(=O)O)C(N)C(=O)O; ξTle = CC(C)(C)C(N)C(=O)O

The target of data set [1] is Chymotrypsinogen A (Bos taurus) (UniProt P00766). In words: Stability of the compound assessed as bovine pancreatic chymotrypsin-mediated compound degradation measured intact level at 0.1 mM after 0.6 hrs by reverse-phase HPLC/MS analysis. The conditions noted are these: cow.
For a further data set, the target named is Trypsin (Sus scrofa, UniProt P00761). Kind of data set: Stability of the compound assessed as porcine pancreatic trypsin-mediated compound degradation at 0.1 mM after 5 hrs by reverse-phase HPLC/MS analysis. The conditions noted are these: pig, isolated protein, 100 µM. Type of data set: ADME.
Data set [2] deals with Mus musculus. Kind of data set: Toxicity in C57BL/6 mouse assessed as change in pancreas weight at 1 mg/kg, ip qd measured on day 7 by necropsy analysis. Type of data set: organism-based. Also on record: dose 1 mg/kg, route intraperitoneal. The note with it: in vivo. Put shortly: (§1)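 C57BL/6 mice dosed ip once daily for seven days at 1 mg/kg or vehicle; necropsy on day 7 after final dose; liver, kidneys, pancreas, heart and brain collected, inspected for gross abnormalities and weighed; twelve animals in study.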

Data set [3] concerns Mus musculus. In words: Toxicity in C57BL/6 mouse assessed as abnormalities in kidney at 1 mg/kg, ip qd measured on day 7 by necropsy analysis. The class given is organism-based. The note with it: in vivo. Set-up: dose 1 mg/kg, route intraperitoneal. Put shortly:
as §1

Data set [4] concerns Mus musculus. Kind of data set: Antidiabetic activity in db/db mouse assessed as reduction of blood glucose level at 0.2 mg/kg, ip measured at 240 mins relative to vehicle-treated control. The class given is functional, organism-based. Also on record: dose 0.2 mg/kg. Put shortly:
(§2)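 db/db mice given 8 µg/mouse peptide or PBS vehicle ip; fasting blood glucose measured before and at set times after dosing; expressed as percent change from basal FBG; 10 animals per group.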

Another data set deals with Dipeptidyl peptidase 4 (Homo sapiens, UniProt P27487). In words: Stability of the compound assessed as recombinant human DPP4-mediated compound degradation at 0.1 mM measured after 24 hrs by reverse-phase HPLC/MS analysis. The class given is ADME. The note with it: 100 µM. Put shortly:
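GLP-1 peptides (0.1 mM) incubated at 37 °C with recombinant human DPP IV in 50 mM HEPES, 0.14 M NaCl, pH 8.0, up to 24 h; acid-quenched samples analysed by RP-HPLC-MS for intact peptide.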

In data set [5] the test system is Mus musculus. Kind of data set: Toxicity in C57BL/6 mouse assessed as effect on body weight at 1 mg/kg, ip qd administered for 7 days measured every day during compound administration. Type of data set: organism-based. Set-up: dose 1 mg/kg, route intraperitoneal. The conditions noted are these: in vivo, 168 h. Put shortly: (§3)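 C57BL/6 mice given 1 mg/kg ip once daily for seven days, or vehicle; body weight and per-cage food intake recorded daily; water consumption measured on days 3 and 7.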

Data set [6] has as its system Mus musculus. Kind of data set: Antidiabetic activity in db/db mouse assessed as reduction of blood glucose level at 0.2 mg/kg, ip after 90 mins relative to vehicle-treated control. The class given is functional. Also on record: scale not given: the % may be the effect or the level left. The note with it: route intraperitoneal. Put shortly: as §2
Data set [7] deals with Mus musculus. Kind of data set: Antidiabetic activity in db/db mouse assessed as reduction of blood glucose level at 0.2 mg/kg, ip after 60 mins relative to vehicle-treated control. Also on record: scale not given: the % may be the effect or the level left. Type of data set: functional. The conditions noted are these: route intraperitoneal. Put shortly:
as §2

Data set [8] relates to Mus musculus. In words: Toxicity in C57BL/6 mouse assessed as change in brain weight at 1 mg/kg, ip qd measured on day 7 by necropsy analysis. Set-up: dose 1 mg/kg, route intraperitoneal. The conditions noted are these: in vivo. Type of data set: organism-based. Put shortly:
as §1

Data set [9] deals with Mus musculus. In words: Toxicity in C57BL/6 mouse assessed as change in heart weight at 1 mg/kg, ip qd measured on day 7 by necropsy analysis. The class given is organism-based. Set-up: dose 1 mg/kg, route intraperitoneal. The conditions noted are these: in vivo. Put shortly:
as §1

Data set [10] deals with Mus musculus. Kind of data set: Toxicity in C57BL/6 mouse assessed as abnormalities in pancreas at 1 mg/kg, ip qd measured on day 7 by necropsy analysis. The class given is organism-based. Set-up: dose 1 mg/kg, route intraperitoneal. The conditions noted are these: in vivo. Put shortly:
as §1

The subject of data set [11] is Mus musculus. In words: Toxicity in C57BL/6 mouse assessed as effect on food consumption at 1 mg/kg, ip qd administered for 7 days measured every day during compound administration. Set-up: dose 1 mg/kg, route intraperitoneal. The note with it: in vivo, 168 h. Type of data set: organism-based. Put shortly:
as §3

In data set [12] the test system is Mus musculus. In words: Toxicity in C57BL/6 mouse assessed as change in kidney weight at 1 mg/kg, ip qd measured on day 7 by necropsy analysis. Type of data set: organism-based. Set-up: dose 1 mg/kg, route intraperitoneal. The conditions noted are these: in vivo. Put shortly: as §1
Data set [13] has as its system Mus musculus. In words: Toxicity in C57BL/6 mouse assessed as effect on water consumption at 1 mg/kg, ip qd administered for 7 days measured on day 3 and day 7. The conditions noted are these: in vivo, 168 h.
In data set [14] the test system is Mus musculus. Kind of data set: Toxicity in C57BL/6 mouse assessed as abnormalities in liver at 1 mg/kg, ip qd measured on day 7 by necropsy analysis. Type of data set: organism-based. The conditions noted are these: in vivo. Set-up: dose 1 mg/kg, route intraperitoneal. Put shortly: as §1
For data set [15], the system named is Mus musculus. In words: Toxicity in C57BL/6 mouse assessed as abnormalities in heart at 1 mg/kg, ip qd measured on day 7 by necropsy analysis. The class given is organism-based. The conditions noted are these: in vivo. Also on record: dose 1 mg/kg, route intraperitoneal. Put shortly: as §1
The test system of data set [16] is Mus musculus. Kind of data set: Antidiabetic activity in db/db mouse assessed as reduction of blood glucose AUC (0 to 480 mins) at 0.2 mg/kg, ip. Type of data set: functional, organism-based. Set-up: dose 0.2 mg/kg.
The subject of data set [17] is Mus musculus. Kind of data set: Toxicity in C57BL/6 mouse assessed as abnormalities in brain at 1 mg/kg, ip qd measured on day 7 by necropsy analysis. The note with it: in vivo. The class given is organism-based. Also on record: dose 1 mg/kg, route intraperitoneal. Put shortly:
as §1

In data set [18] the test system is Mus musculus. In words: Toxicity in C57BL/6 mouse assessed as change in liver weight at 1 mg/kg, ip qd measured on day 7 by necropsy analysis. The class given is organism-based. Set-up: dose 1 mg/kg, route intraperitoneal. The conditions noted are these: in vivo. Put shortly: as §1
Another data set concerns the target Alpha-lytic protease (Lysobacter enzymogenes, UniProt P00778). In words: Stability of the compound assessed as Lysobacter enzymogenes alpha-LP-mediated compound degradation at 0.1 mM after 5 hrs by reverse-phase HPLC/MS analysis. Type of data set: ADME. The note with it: 100 µM.
Data set [19] has as its target DPP4 (dipeptidyl peptidase 4) (Sus scrofa, UniProt P22411). In words: Stability of the compound assessed as porcine DPP4-mediated compound degradation measured intact level at 0.1 mM measured at 30 mins by reverse-phase HPLC/MS analysis. The class given is ADME. The note with it: pig, read-out: Stability. Put shortly: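 Synthetic hexapeptides (0.1 mM) incubated at 37 °C with 10 mU/mL DPP IV purified from porcine kidney in 50 mM HEPES, 0.14 M NaCl, pH 8.0; intact peptide by HPLC-MS, expressed as percent of time-zero value.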

Chain of Dipeptidyl peptidase 4 (P27487 whole entry): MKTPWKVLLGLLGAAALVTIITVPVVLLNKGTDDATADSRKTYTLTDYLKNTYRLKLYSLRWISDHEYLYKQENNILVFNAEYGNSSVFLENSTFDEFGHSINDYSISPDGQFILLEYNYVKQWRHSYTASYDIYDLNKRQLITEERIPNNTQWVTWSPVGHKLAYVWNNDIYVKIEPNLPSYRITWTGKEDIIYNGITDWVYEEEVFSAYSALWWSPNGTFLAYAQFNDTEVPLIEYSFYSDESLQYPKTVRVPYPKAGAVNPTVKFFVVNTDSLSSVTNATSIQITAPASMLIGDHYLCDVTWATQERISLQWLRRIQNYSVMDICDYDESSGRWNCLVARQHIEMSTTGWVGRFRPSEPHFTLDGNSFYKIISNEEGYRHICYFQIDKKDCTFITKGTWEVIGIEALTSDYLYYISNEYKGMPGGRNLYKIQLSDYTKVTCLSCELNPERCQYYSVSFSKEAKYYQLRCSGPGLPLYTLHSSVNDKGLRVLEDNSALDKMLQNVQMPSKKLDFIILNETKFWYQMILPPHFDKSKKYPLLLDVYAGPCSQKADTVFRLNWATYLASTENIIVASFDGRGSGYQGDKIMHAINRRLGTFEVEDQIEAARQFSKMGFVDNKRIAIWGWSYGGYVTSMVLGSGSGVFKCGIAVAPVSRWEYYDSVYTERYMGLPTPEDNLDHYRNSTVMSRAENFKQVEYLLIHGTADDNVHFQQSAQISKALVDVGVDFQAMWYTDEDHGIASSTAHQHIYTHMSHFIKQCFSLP
Chain of Trypsin (P00761 whole entry): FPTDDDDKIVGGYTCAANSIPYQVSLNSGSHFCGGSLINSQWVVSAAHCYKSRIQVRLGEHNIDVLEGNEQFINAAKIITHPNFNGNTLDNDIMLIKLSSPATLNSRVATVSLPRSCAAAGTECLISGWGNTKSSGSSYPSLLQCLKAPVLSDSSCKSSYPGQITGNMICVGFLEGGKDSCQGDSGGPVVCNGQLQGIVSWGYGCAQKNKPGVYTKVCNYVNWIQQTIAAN
Chain of DPP4 (dipeptidyl peptidase 4) (P22411 whole entry): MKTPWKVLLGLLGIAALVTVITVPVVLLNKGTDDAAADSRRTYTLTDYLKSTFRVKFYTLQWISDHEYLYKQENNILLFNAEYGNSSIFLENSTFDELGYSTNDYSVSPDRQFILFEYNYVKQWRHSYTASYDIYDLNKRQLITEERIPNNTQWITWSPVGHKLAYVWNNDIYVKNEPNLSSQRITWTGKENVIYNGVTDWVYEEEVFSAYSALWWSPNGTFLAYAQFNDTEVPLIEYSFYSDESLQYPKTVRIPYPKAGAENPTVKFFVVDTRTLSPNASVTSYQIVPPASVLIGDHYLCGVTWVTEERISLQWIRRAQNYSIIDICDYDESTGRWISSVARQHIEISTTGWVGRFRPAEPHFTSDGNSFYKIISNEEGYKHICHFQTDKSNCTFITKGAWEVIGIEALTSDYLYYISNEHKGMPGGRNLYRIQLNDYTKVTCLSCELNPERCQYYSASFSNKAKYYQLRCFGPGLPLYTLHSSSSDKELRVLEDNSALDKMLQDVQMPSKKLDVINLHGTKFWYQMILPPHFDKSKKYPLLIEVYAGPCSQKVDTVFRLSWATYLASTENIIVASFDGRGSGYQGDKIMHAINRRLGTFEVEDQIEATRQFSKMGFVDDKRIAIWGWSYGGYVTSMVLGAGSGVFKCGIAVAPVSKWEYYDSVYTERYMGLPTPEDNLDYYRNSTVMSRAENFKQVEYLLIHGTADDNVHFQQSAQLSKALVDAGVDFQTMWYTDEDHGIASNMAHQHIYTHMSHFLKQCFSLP
Chain of Alpha-lytic protease (P00778 whole entry): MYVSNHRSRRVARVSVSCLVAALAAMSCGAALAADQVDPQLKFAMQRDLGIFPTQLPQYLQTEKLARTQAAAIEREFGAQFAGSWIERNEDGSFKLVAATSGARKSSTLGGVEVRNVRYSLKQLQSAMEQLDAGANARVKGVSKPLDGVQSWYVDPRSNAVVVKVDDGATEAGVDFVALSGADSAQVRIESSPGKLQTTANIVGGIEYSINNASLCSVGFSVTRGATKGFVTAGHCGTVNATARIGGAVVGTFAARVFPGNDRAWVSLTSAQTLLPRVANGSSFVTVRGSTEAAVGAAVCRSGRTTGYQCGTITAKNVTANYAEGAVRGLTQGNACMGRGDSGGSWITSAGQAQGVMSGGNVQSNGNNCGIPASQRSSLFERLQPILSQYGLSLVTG

In the case of `CC(C)[C@H](NC(=O)C(NC(=O)[C@H](Cc1c[nH]c2ccccc12)NC(=O)[C@H](C)NC(=O)C(NC(=O)[C@H](Cc1ccccc1)NC(=O)C(NC(=O)[C@H](CCCCN)NC(=O)[C@H](C)NC(=O)[C@H](C)NC(=O)[C@H](CCC(N)=O)NC(=O)CNC(=O)[C@H](CCC(=O)O)NC(=O)C(NC(=O)[C@H](Cc1ccc(O)cc1)NC(=O)[C@H](CO)NC(=O)[C@H](CO)NC(=O)[C@@H](NC(=O)[C@H](CC(=O)O)NC(=O)[C@H](CO)NC(=O)C(NC(=O)[C@H](Cc1ccccc1)NC(=O)[C@@H](NC(=O)CNC(=O)C(NC(=O)[C@H](C)NC(=O)[C@@H](N)Cc1c[nH]cn1)C(C)(C)C(=O)O)[C@@H](C)O)C(C)(C)C)C(C)C)C(C)(C)C)C(C)(C)C(=O)O)C(C)(C)C)C(C)(C)C)C(=O)N[C@@H](CCCCN)C(=O)NC(C(=O)N[C@@H](CCCNC(=N)N)C(N)=O)C(C)(C)C(=O)O` (stereo partly drawn) (H-HA[ξAsp(3,3-Me2)]GTF[ξTle]SDVSSY[ξTle]EGQAAK[ξAsp(3,3-Me2)]F[ξTle]AW[ξTle]VK[ξAsp(3,3-Me2)]R-NH2), the remaining at 0.6 h, 100 µM in data set [1] worked out at 50%. In addition, the Stability entry on Trypsin is “Stable”.

Take `CC[C@H](C)[C@H](NC(=O)[C@H](Cc1ccccc1)NC(=O)[C@H](CCC(=O)O)NC(=O)[C@H](CCCCN)NC(=O)[C@H](C)NC(=O)[C@H](C)NC(=O)[C@H](CCC(N)=O)NC(=O)CNC(=O)[C@H](CCC(=O)O)NC(=O)[C@H](CC(C)C)NC(=O)[C@H](Cc1ccc(O)cc1)NC(=O)[C@H](CO)NC(=O)[C@H](CO)NC(=O)[C@@H](NC(=O)[C@H](CC(=O)O)NC(=O)[C@H](CO)NC(=O)[C@@H](NC(=O)[C@H](Cc1ccccc1)NC(=O)[C@@H](NC(=O)CNC(=O)C(NC(=O)[C@H](C)NC(=O)[C@@H](N)Cc1c[nH]cn1)C(C)(C)C(=O)O)[C@@H](C)O)[C@@H](C)O)C(C)C)C(=O)N[C@@H](C)C(=O)N[C@@H](Cc1c[nH]c2ccccc12)C(=O)N[C@@H](CC(C)C)C(=O)N[C@H](C(=O)N[C@@H](CCCCN)C(=O)NCC(=O)N[C@@H](CCCNC(=N)N)C(N)=O)C(C)C` (stereo partly drawn): the Activity result in the data set with Mus musculus [2] is on record as “Non-toxic”; with Mus musculus [3], “Non-toxic”; in the data set with Mus musculus [5], “Non-toxic”; with Mus musculus [6], 45%; in the data set on Mus musculus [7] it was 50%; in the data set with Mus musculus [8], “Non-toxic”. The Activity entry in the data set with Mus musculus [9], in the data set with Mus musculus [10], in the data set on Mus musculus [11], in the data set on Mus musculus [12], with Mus musculus [13] and in the data set on Mus musculus [14] was “Non-toxic” throughout. The Activity entry with Mus musculus [15], in the data set on Mus musculus [17] and with Mus musculus [18] was “Non-toxic” each time. The result in the data set with Mus musculus [4] was inactive. The Stability result at Dipeptidyl peptidase 4 is reported as “Stable”. Besides, the outcome in the data set with Mus musculus [16] was Active.

For `CC[C@H](C)[C@H](NC(=O)[C@H](Cc1ccccc1)NC(=O)[C@H](CCC(=O)O)NC(=O)[C@H](CCCCN)NC(=O)[C@H](C)NC(=O)[C@H](C)NC(=O)[C@H](CCC(N)=O)NC(=O)CNC(=O)[C@H](CCC(=O)O)NC(=O)[C@H](CC(C)C)NC(=O)[C@H](Cc1ccc(O)cc1)NC(=O)[C@H](CO)NC(=O)[C@H](CO)NC(=O)[C@@H](NC(=O)[C@H](CC(=O)O)NC(=O)[C@H](CO)NC(=O)[C@@H](NC(=O)[C@H](Cc1ccccc1)NC(=O)[C@@H](NC(=O)CNC(=O)C(NC(=O)[C@H](C)NC(=O)[C@@H](N)Cc1cnc[nH]1)C(C)(C)C)[C@@H](C)O)[C@@H](C)O)C(C)C)C(=O)N[C@@H](C)C(=O)N[C@@H](Cc1c[nH]c2ccccc12)C(=O)N[C@@H](CC(C)C)C(=O)N[C@H](C(=O)N[C@@H](CCCCN)C(=O)NCC(=O)N[C@@H](CCCN=C(N)N)C(N)=O)C(C)C` (stereo partly drawn), the Stability result on Dipeptidyl peptidase 4 is recorded as “Stable”.

Regarding `CC(C)C[C@H](NC(=O)[C@@H](N)CC(C)C)C(=O)N1CCC[C@H]1C(=O)N[C@@H](CCCNC(=N)N)C(=O)N[C@H](C(=O)N[C@@H](C)C(=O)NC(C(=O)NCC(=O)N[C@@H](CO)C(=O)N[C@@H](CO)C(=O)N[C@@H](Cc1ccccc1)C(=O)N[C@H](C(=O)N[C@H](C(=O)N[C@H](C(=O)O)C(C)C)[C@@H](C)O)C(C)C)C(C)(C)C)C(C)C` (stereo partly drawn) (H-LLPRVA[ξTle]GSSFVTV-OH), the Stability entry on Alpha-lytic protease was “Stable”.

Take `CC(C)C[C@H](NC(=O)[C@@H]1CCCN1C(=O)[C@H](C)N)C(=O)N[C@@H](CO)C(=O)N[C@@H](Cc1c[nH]c2ccccc12)C(=O)N[C@@H](CO)C(=O)O` (H-APLSWS-OH): the remaining at 0.5 h, 100 µM in data set [19] is under 70%.
